# Reference: ChEMBL document CHEMBL2396601, “Synthesis and antiprotozoal activity of dicationic m-terphenyl and 1,3-dipyridylbenzene derivatives” (J Med Chem, 2013)
# Activity calls are given as the source filed them. The calls are words filed in the database; no cut-off is given here.
# Key:
# Mus musculus [1] = assay: Toxicity in BALB/c mouse assessed as tremors measured after second dose at 30 mg/kg, ip qd for 5 days; assay type: organism-based; set-up: dose 30 mg/kg, route intraperitoneal; conditions: in vivo, 120 h
# How it was run: (§1)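 Tolerability check before efficacy testing in uninfected BALB/c mice, groups of two, given 30 mg/kg ip daily for five days. Watched for overt toxicity signs such as tremors and hyperactivity after each dose. Mice showing adverse effects were euthanized.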
# L6 = assay: Cytotoxicity against rat L6 cells after 72 hrs by Alamar Blue assay; assay type: cell-based; conditions: L6, 72 h
# How it was run: (§2)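 Uses T. b. rhodesiense STIB900, T. cruzi Tulahuen C2C4 LacZ intracellular amastigotes, or L6 rat myoblasts depending on line.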
# [2] = Selectivity index, ratio of IC50 for rat L6 cells to IC50 for Leishmania amazonensis; assay type: toxicity, cell-based; conditions: read-out: Ratio IC50
# How it was run: (§3)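 Selectivity index is IC50 against L6 rat myoblast cells divided by IC50 against the named parasite.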
# Leishmania amazonensis = assay: Antiprotozoal activity against intracellular amastigote form of Leishmania amazonensis infected in CD1 mouse macrophages after 72 hrs by […]; assay type: functional, organism-based
# [3] = Selectivity index, ratio of IC50 for rat L6 cells to IC50 for Plasmodium falciparum K1; assay type: toxicity, cell-based; conditions: L6 cells, read-out: Ratio IC50; how it was run: as §3
# Plasmodium falciparum = assay: Antiprotozoal activity against chloroquine-resistant Plasmodium falciparum K1 after 48 hrs by [3H]-hypoxanthine incorporation assay; assay type: functional, organism-based
# [4] = Selectivity index, ratio of IC50 for rat L6 cells to IC50 for Trypanosoma cruzi Tulahuen C2C4; assay type: toxicity, cell-based; conditions: read-out: Ratio IC50; how it was run: as §3
# Trypanosoma cruzi = assay: Antiprotozoal activity against intracellular amastigote form of Trypanosoma cruzi Tulahuen C2C4 expressing LacZ infected in rat L6 cells after 48 hrs; assay type: functional, organism-based; conditions: Tulahuen C2C4, L6, 48 h; how it was run: as §2
# [5] = Selectivity index, ratio of IC50 for rat L6 cells to IC50 for Trypanosoma brucei rhodesiense STIB900; assay type: toxicity, cell-based; conditions: L6 cells, read-out: Ratio IC50; how it was run: as §3
# [6] = system: Trypanosoma brucei rhodesiense; assay: Antiprotozoal activity against Trypanosoma brucei rhodesiense STIB900 after 72 hrs by Alamar Blue assay; assay type: functional, organism-based; how it was run: as §2
# Mus musculus [7] = assay: Toxicity in BALB/c mouse assessed as hyperactivity measured after first dose at 30 mg/kg, ip qd for 5 days; assay type: organism-based; set-up: dose 30 mg/kg, route intraperitoneal; conditions: in vivo, 120 h; how it was run: as §1
# [8] = system: Trypanosoma brucei rhodesiense; assay: Antiprotozoal activity against Trypanosoma brucei rhodesiense STIB900 infected in NMRI mouse assessed as host mean survival days at 25 mg/kg, po qd for 4 days; assay type: functional
# How it was run: (§4)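 Acute-stage HAT mouse model infected with STIB900. Cure means survival to 60 days after infection with no parasitemia relapse. Mean survival days are counted from infection and use every mouse: relapsed mice, plus cured mice entered as >60 days.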
# [9] = system: Trypanosoma brucei rhodesiense; assay: Antiprotozoal activity against Trypanosoma brucei rhodesiense STIB900 infected in NMRI mouse assessed as reduction of parasitemia relapse at 25 mg/kg, po qd for 4 days; assay type: functional, organism-based; set-up: dose 25 mg/kg
# How it was run: (§5)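 Mouse model of acute (early) stage HAT with T. b. rhodesiense STIB900, groups of 4 mice. Amidines dosed intraperitoneally, 4 daily doses of 5 mg/kg or single doses; prodrugs dosed orally, 4 daily doses of 25 mg/kg. Cure means survival to 60 days after infection with no parasitemia relapse. Mean survival days counts all mice, with cured mice scored as >60 days.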
# [10] = system: Trypanosoma brucei rhodesiense; assay: Antiprotozoal activity against Trypanosoma brucei rhodesiense STIB900 infected in NMRI mouse assessed as reduction of parasitemia relapse at 10 mg/kg, ip; assay type: functional, organism-based; set-up: dose 10 mg/kg; how it was run: as §5
# [11] = system: Trypanosoma brucei rhodesiense; assay: Antiprotozoal activity against Trypanosoma brucei rhodesiense STIB900 infected in NMRI mouse assessed as reduction of parasitemia relapse at 5 mg/kg, ip qd for 4 days; assay type: functional, organism-based; set-up: dose 5 mg/kg; how it was run: as §5
# [12] = system: Trypanosoma brucei rhodesiense; assay: Antiprotozoal activity against Trypanosoma brucei rhodesiense STIB900 infected in NMRI mouse assessed as host mean survival days at 5 mg/kg, ip qd for 4 days; assay type: functional; conditions: route intraperitoneal; how it was run: as §4
# [13] = system: Trypanosoma brucei rhodesiense; assay: Antiprotozoal activity against Trypanosoma brucei rhodesiense STIB900 infected in NMRI mouse assessed as host mean survival days at 5 mg/kg, ip; assay type: functional; conditions: route intraperitoneal; how it was run: as §4
# [14] = system: Trypanosoma brucei rhodesiense; assay: Antiprotozoal activity against Trypanosoma brucei rhodesiense STIB900 infected in NMRI mouse assessed as reduction of parasitemia relapse at 5 mg/kg, ip; assay type: functional, organism-based; set-up: dose 5 mg/kg; how it was run: as §5
# Leishmania donovani [15] = assay: Antiprotozoal activity against Leishmania donovani promastigotes infected in BALB/c mouse assessed as inhibition of liver parasitemia at 10 mg/kg, po qd for 5 days; assay type: functional; conditions: 120 h
# How it was run: (§6)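 L. donovani-infected BALB/c mice dosed daily for 5 days, 30 mg/kg ip or 10 mg/kg orally, depending on line.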
# [16] = system: Trypanosoma brucei rhodesiense; assay: Antiprotozoal activity against Trypanosoma brucei rhodesiense STIB900 infected in NMRI mouse assessed as host mean survival days at 10 mg/kg, ip; assay type: functional; conditions: route intraperitoneal; how it was run: as §4
# Leishmania donovani [17] = assay: Antiprotozoal activity against Leishmania donovani promastigotes infected in BALB/c mouse assessed as inhibition of liver parasitemia at 30 mg/kg, ip qd for 5 days; assay type: functional; conditions: 120 h, route intraperitoneal; how it was run: as §6
# Mus musculus [18] = assay: Toxicity in BALB/c mouse assessed as mortality at 30 mg/kg, ip qd for 5 days; assay type: organism-based; set-up: dose 30 mg/kg, route intraperitoneal; conditions: in vivo, 120 h
# [19] = Trypanosoma brucei, STIB900, 72 h
SMILES,IC50 (L6),selectivity ratio [2],IC50 (Leishmania amazonensis),selectivity ratio [3],"IC50 (Plasmodium falciparum; Plasmodium falciparum, K1)",selectivity ratio [4],IC50 (Trypanosoma cruzi),selectivity ratio [5],"IC50 [6, 19]",MSD [8],further results
Cl.Cl.N=C(Nc1ccc(-c2cccc(-c3cccc(NC(=N)c4ccccn4)c3)c2)cc1)c1ccccn1,2.72 µM,22,0.123 µM,13,0.208 µM,7,0.388 µM,1,1.94 µM,,Activity (Mus musculus [1]): Toxic; Activity (Mus musculus [7]): Toxic
Cl.Cl.N/C(=N/O)c1ccc(-c2cccc(-c3ccc(/C(N)=N\O)cc3)c2)cc1,> 150 µM,,,,> 10 µM,,> 150 µM,> 14,10.9 µM,>51.25 days,
CC(C)Oc1cc(NC(=N)c2ccccn2)ccc1-c1cc(Cl)cc(-c2ccccc2)c1,9.69 µM,10,0.933 µM,< 1,> 10 µM,2,4.18 µM,< 1,32.4 µM,,
CO/N=C(\N)c1cccc(-c2cccc(-c3cccc(/C(N)=N\OC)c3)c2)c1.Cl.Cl,20.3 µM,,,2,9.31 µM,< 1,24.1 µM,2,11.3 µM,17.25 days,Activity [9]: inactive
N=C(N)c1ccc(-c2cccc(-c3ccc(C(=N)N)cn3)c2)nc1,,,,,,,,,,,Activity [10]: Active; Activity [11]: Active
Cl.Cl.N=C(N)c1ccc(-c2cccc(-c3ccc(C(=N)N)nc3)c2)cn1,22.3 µM,,,1480,0.015 µM,< 1,43.4 µM,3720,0.006 µM,,MSD [12]: >60 days; Activity [11]: Active; MSD [13]: >60 days; Activity [14]: Active
Cl.Cl.Cl.N=C(Nc1cccc(-c2cc(Cl)cc(-c3cccc(NC(=N)c4ccccn4)c3)c2)c1)c1ccccn1,2.5 µM,26,0.095 µM,450,0.006 µM,47,0.053 µM,133,0.019 µM,,Activity (Mus musculus [1]): Toxic; Activity (Mus musculus [7]): Toxic
N=C(Nc1ccc(-c2cccc(-c3cccc(NC(=N)c4ccccc4)c3)c2)cc1)c1ccccc1,2.52 µM,3,0.907 µM,66,0.038 µM,1,2.14 µM,4,0.635 µM,,
N=C(Nc1ccc(-c2cc(Cl)cc(-c3cccc(NC(=N)c4ccccc4)c3)c2)cc1)c1ccccc1,2.27 µM,2,1.02 µM,58,0.039 µM,1,2.04 µM,13,0.178 µM,,
N=C(Nc1cccc(-c2cc(Cl)cc(-c3cccc(NC(=N)c4ccccc4)c3)c2)c1)c1ccccc1,4.1 µM,2,2.43 µM,58,0.071 µM,2,2.09 µM,8,0.533 µM,,
CCCCCCCCCCCCCCCCOP(=O)([O-])OCC[N+](C)(C)C [MILTEFOSINE],,,,,,,,,,,inhibition in vivo at 10 mg/kg (Leishmania donovani [15]): 96%
CO/N=C(\N)c1ccc(-c2cccc(-c3ccc(/C(N)=N\OC)cn3)c2)nc1.Cl,> 150 µM,,,> 42,3.56 µM,> 1,117 µM,> 6,26.3 µM,>53.75 days,
Cl.Cl.N=C(N)c1ccc(-c2cccc(-c3ccc(C(=N)N)cc3)c2)cc1,31.2 µM,,,1280,0.024 µM,< 1,71.6 µM,8490,0.004 µM,,MSD [16]: >60 days; MSD [12]: >60 days; Activity [10]: Active; Activity [11]: Active
CN(C)CC(=O)O/N=C(\N)c1ccc(-c2cccc(-c3ccc(/C(N)=N\OC(=O)CN(C)C)cn3)c2)nc1,62.9 µM,,,129,0.486 µM,< 1,72.3 µM,6,9.84 µM,>52 days,
Cl.Cl.N/C(=N\O)c1cccc(-c2cccc(-c3cccc(/C(N)=N\O)c3)c2)c1,5.6 µM,,,< 1,8.23 µM,< 1,11.2 µM,2,2.55 µM,7.25 days,Activity [9]: inactive
CC(C)Oc1ccc(NC(=N)c2ccccn2)cc1-c1cc(Cl)cc(-c2ccccc2)c1,3.77 µM,2,1.88 µM,1,3.08 µM,1,2.98 µM,< 1,12.3 µM,,
Cl.Cl.Cl.N=C(Nc1ccc(-c2cc(Cl)cc(-c3cccc(NC(=N)c4ccccn4)c3)c2)cc1)c1ccccn1,2.64 µM,13,0.211 µM,12,0.219 µM,2,1.54 µM,24,0.109 µM,,inhibition in vivo at 30 mg/kg (Leishmania donovani [17]): 23%; Activity (Mus musculus [18]): Non-toxic
Cl.N=C(N)c1ccc(-c2cccc(-c3ccc(C(=N)N)cn3)c2)nc1,,,,> 3760,,,,> 8820,,,MSD [16]: >60 days; MSD [12]: >60 days; IC50 (Plasmodium falciparum): 0.04 µM; IC50 [6]: 0.017 µM
CO/N=C(/N)c1ccc(-c2cccc(-c3ccc(/C(N)=N\OC)cc3)c2)cc1.Cl.Cl,19.2 µM,,,< 2,> 10 µM,< 1,92.6 µM,4,4.44 µM,>34.25 days,
